Measurements from ChEMBL document CHEMBL2346497, “Synthesis of novel cognition enhancers with pyrazolo[5,1-c][1,2,4]benzotriazine core acting at γ-aminobutyric acid type A (GABA(A)) receptor” (Bioorg Med Chem, 2013).
Calls of active or inactive are those of the source. The calls are words filed in the database; no cut-off is given here.

Tests used:
Mus musculus [1] = experiment: Anxiolytic activity in CD1 albino mouse assessed as increase in time spent in illuminated side at 1 mg/kg, po administered 30 mins prior to testing measured for 5 mins by light-dark box test; assay type: functional, organism-based; set-up: dose 1 mg/kg
Procedure, shortened: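 Light/dark box: two equal acrylic compartments, one lit by a 60 W lamp, joined by a floor-level opening. Male CD-1 mice were dosed po in 1% CMC 30 min before the test, then placed in the centre of the lit side facing away from the dark side. Over 5 min, transfers and time in the light side were recorded, n = 8 mice per group.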

Rattus norvegicus [2] = experiment: Procognitive effect in Harlan Wistar rat assessed as decrease in exploring time of unfamiliar rat during social investigatory behaviour at 0.3 to 10 mg/kg, po administered 30 mins prior to testing measured for 5 mins by social learning test relative to control; assay type: functional, organism-based
[3] = Displacement of [3H]Ro15-1788 from GABA-A receptor benzodiazepine binding site in bovine cerebral cortex membranes after 1 hr; assay type: cell membranes, Bos taurus, Membrane
Mus musculus [4] = experiment: Antiamnesic activity in CD1 albino mouse assessed as reversal of scopolamine-induced amnesia at 0.1 mg/kg, po administered 30 mins prior to scopolamine challenge measured after 24 hrs by passive avoidance test; assay type: functional, organism-based; set-up: dose 0.1 mg/kg
Procedure, shortened: (§1)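 Step-through passive avoidance in male CD-1 mice (22–24 g). Test drugs were given po, suspended in 1% carboxymethylcellulose at 10 ml/kg, 30 min before the training session. For the antiamnesic arm, scopolamine 1.5 mg/kg was injected immediately after punishment. Retention latency was compared with CMC-treated controls, n = 10–12 mice per group.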

Rattus norvegicus [5] = experiment: Procognitive effect in Harlan Wistar rat assessed as exploring time of familiar rat during social investigatory behaviour at 0.3 mg/kg, po administered 30 mins prior to testing measured for 5 mins by social learning test (reference value: 27.6 secs); assay type: functional
[6] = molecular target: GABA A receptor alpha-2/beta-2/gamma-2 (Homo sapiens) (UniProt P47870+P18507+P47869); experiment: Displacement of [3H]Ro15-1788 from recombinant GABA-A alpha2beta2gamma2 receptor benzodiazepine binding site (unknown origin) at 10 uM after 1 hr relative to control; assay type: protein-complex assay
Procedure, shortened: (§2)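 Membranes came from clonal mammalian cell lines expressing α1β2γ2, α2β2γ2 or α5β3γ2 receptors, grown in MEM/EBSS with 10% FCS at 37 °C. Membranes were resuspended in 10 mM potassium phosphate, pH 7.4, with 100 mM KCl. Assays used 1–2 nM [3H]Ro15-1788 and test compound from 10^-9 to 10^-5 M, at least six concentrations. Diazepam at 10^-5 M defined nonspecific binding. Incubation ran 1 h at 4 °C. Single-point % inhibition was measured at 10 µM, and Ki by curve fitting; n = 5, in duplicate.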

Mus musculus [7] = experiment: Cognitive enhancing effect in CD1 albino mouse assessed as increase in retention latency at 0.1 to 10 mg/kg, po administered 30 mins prior to testing measured after 24 hrs by passive avoidance test relative to control; assay type: functional, organism-based; procedure, shortened: as §1
[8] = molecular target: T1, Gamma-aminobutyric acid receptor subunit alpha-5 (Homo sapiens, UniProt P18507+P31644+P47870); experiment: Displacement of [3H]Ro15-1788 from recombinant GABA-A alpha5beta2gamma2 receptor benzodiazepine binding site (unknown origin) after 1 hr
T1 sequence (P31644 whole entry): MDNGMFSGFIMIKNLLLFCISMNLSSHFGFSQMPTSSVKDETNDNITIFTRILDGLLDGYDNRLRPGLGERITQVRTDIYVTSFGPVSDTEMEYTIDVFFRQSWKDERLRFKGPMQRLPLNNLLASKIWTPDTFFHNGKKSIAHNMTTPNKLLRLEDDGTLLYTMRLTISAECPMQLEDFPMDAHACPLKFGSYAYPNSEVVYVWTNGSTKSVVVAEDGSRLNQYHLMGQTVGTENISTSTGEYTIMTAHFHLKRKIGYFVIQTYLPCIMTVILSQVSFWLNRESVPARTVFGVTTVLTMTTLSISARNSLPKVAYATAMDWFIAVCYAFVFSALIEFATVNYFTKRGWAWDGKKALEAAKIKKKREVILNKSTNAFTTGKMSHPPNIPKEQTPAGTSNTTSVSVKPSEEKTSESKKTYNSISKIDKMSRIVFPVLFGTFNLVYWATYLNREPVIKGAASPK

Mus musculus [9] = experiment: Neurotoxicity in CD1 albino mouse assessed as decrease in number of falls from rotating rod at 10 mg/kg, po by rota-rod test relative to control; assay type: toxicity, organism-based; set-up: dose 10 mg/kg, route oral; conditions: in vivo, TDE = time-dependent effect
Procedure, shortened: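 Motor coordination was tested on a rota-rod turning at 24 rpm in male CD-1 mice dosed po in 1% CMC. Falls within 30 s were counted at a pretest and at 15, 30, 45 and 60 min after dosing. Each value is the mean of five mice, compared with CMC-treated controls.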

[10] = molecular target: T2, GABA-A receptor; alpha-1/beta-2/gamma-2 (Homo sapiens, UniProt P14867+P18507+P47870); experiment: Displacement of [3H]Ro15-1788 from recombinant GABA-A alpha1beta2gamma2 receptor benzodiazepine binding site (unknown origin) after 1 hr; assay type: protein-complex assay; procedure, shortened: as §2
T2 sequence (P14867 whole entry): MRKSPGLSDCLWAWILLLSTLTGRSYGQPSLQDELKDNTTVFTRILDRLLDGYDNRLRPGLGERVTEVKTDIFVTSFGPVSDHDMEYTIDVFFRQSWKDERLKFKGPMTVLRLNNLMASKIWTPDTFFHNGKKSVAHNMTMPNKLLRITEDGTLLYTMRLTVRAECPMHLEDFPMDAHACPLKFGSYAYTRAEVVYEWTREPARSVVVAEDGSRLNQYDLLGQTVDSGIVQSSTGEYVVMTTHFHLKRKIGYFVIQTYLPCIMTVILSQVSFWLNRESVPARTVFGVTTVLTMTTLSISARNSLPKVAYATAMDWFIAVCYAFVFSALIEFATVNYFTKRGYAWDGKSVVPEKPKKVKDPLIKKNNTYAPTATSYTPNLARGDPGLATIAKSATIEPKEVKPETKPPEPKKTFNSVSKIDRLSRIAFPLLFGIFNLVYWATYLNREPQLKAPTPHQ
T2 sequence (P47870 whole entry): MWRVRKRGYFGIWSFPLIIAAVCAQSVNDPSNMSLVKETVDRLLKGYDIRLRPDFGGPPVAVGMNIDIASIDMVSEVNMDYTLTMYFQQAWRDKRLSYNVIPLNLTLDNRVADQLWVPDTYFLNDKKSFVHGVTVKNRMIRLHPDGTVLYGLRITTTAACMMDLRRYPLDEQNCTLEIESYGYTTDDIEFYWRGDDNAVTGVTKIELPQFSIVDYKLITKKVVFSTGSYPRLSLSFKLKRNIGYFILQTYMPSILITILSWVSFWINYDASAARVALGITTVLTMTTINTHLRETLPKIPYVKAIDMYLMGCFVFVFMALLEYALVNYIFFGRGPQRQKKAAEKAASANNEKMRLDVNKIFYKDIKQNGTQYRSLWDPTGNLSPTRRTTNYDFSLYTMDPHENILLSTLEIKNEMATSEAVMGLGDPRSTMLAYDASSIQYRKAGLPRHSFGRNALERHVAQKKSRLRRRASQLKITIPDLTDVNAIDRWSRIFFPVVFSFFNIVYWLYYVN
T2 sequence (P18507 whole entry): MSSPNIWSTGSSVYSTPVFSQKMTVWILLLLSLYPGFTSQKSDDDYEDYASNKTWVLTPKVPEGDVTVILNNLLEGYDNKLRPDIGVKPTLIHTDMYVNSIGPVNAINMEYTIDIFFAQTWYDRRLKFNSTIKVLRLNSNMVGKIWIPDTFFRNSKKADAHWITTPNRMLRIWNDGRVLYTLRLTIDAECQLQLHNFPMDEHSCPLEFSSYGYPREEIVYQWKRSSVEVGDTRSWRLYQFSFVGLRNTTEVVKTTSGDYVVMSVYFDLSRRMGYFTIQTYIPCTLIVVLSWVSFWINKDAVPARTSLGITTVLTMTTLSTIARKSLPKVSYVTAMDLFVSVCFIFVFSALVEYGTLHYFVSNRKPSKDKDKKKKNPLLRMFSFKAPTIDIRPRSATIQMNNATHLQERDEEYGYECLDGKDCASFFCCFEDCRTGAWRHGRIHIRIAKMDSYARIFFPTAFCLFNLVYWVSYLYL

Mus musculus [11] = experiment: Anticonvulsant activity in CD1 albino mouse assessed as protection against pentylenetetrazole-induced convulsions at 1 mg/kg, po administered 30 mins prior to pentylenetetrazole challenge measured over 30 mins (reference value: 7.1%); assay type: functional
Rattus norvegicus [12] = experiment: Procognitive effect in Harlan Wistar rat assessed as exploring time of familiar rat during social investigatory behaviour at 10 mg/kg, po administered 30 mins prior to testing measured for 5 mins by social learning test (reference value: 27.6 secs); assay type: functional
Rattus norvegicus [13] = experiment: Procognitive effect in Harlan Wistar rat assessed as exploring time of familiar rat during social investigatory behaviour at 1 mg/kg, po administered 30 mins prior to testing measured for 5 mins by social learning test (reference value: 27.6 secs); assay type: functional

## [O-][n+]1nc2c(I)cnn2c2cc(NCc3cccnc3)ccc21
Mus musculus [1]
  Activity: inactive
Rattus norvegicus [2]
  Activity: inactive
[3]
  Ki: 0.33 nM
Mus musculus [4]
  Activity: Active
Rattus norvegicus [5]
  Time: 29.4 s
[6]
  inhibition: 37%
Mus musculus [7]
  Activity: Active
[8]
  Ki: 24.9 nM
Mus musculus [9]
  Activity: tde
[10]
  Ki: 0.45 nM
Mus musculus [11]
  Activity: 0%
Rattus norvegicus [12]
  Time: 42.5 s
Rattus norvegicus [13]
  Time: 43.7 s
